APJ agonist – agonists of human APJ apelin receptor. CHO-K1 APJ PathHunter beta-arrestin, luminescence; 0% DMSO wells, 100% apelin. activation, % at 20 µM. 0.11% of 330,000 active. AID 2520;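 active = activation more than six SD over the plate average, tested at 20 µM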;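 also: 0% = DMSO alone and 100% = apelin-13 at 10 nM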
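Test system: CHO-K1 APJ beta-arrestin complementation cell line. Amount: cell density 1000 per well. Controls: DMSO negative, 10 nM Apelin-13 positive. Signal: luminescent beta-gal fragment complementation, chemiluminescent substrate. Read-out basis: agonist-driven arrestin binding to APJ. Timing: compound stimulation 90 min at 25 °C, detection 60 min.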
CXCR6 inh – blocks human CXCR6 beta-arrestin recruitment. 0.36% of 360,000 active. CHO-K1 PathHunter CXCR6 beta-arrestin, luminescence. inhibition, % at 20 µM; in the data active = inhibition above about 34%, passing the limit was not always enough;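 also: antagonist mode with CXCL16 agonist at 10 nM final; 0% = 10 nM CXCL16 with DMSO and 100% = unstimulated wells without agonist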
APJ antag – antagonists of human APJ apelin receptor; P35414; CHO-K1 APJ beta-arrestin complementation, luminescence; AID 2521; inhibition, % at 20 µM; 0.32% of 330,000 active;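 active = inhibition above about 40% at 20 µM, limit read from the data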;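 also: cells challenged with 10 nM apelin-13 agonist together with compound; plate controls were apelin-13 plus DMSO wells for no effect and DMSO wells lacking apelin-13 for full effect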
CCR6 antag – antagonists of human CCR6 receptor | P51684 | CHO-K1 CCR6 PathHunter beta-arrestin, luminescence, CCL20-stimulated | inhibition, % at 20 µM | 0.49% of 340,000 active | AID 493098;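 active = compounds whose inhibition of the agonist-driven luminescence signal at 20 µM reaches about 50%, limit read from the data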;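 also: cells stimulated with CCL20 at 14 nM final; plate controls were DMSO with CCL20 for no effect and DMSO without agonist for full effect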
EBI2 block – antagonists of human EBI2 receptor; inhibition, % at 5 µM; 0.81% of 360,000 active; EBI2 beta-arrestin recruitment, luminescence, 7a,25-OHC stimulated; in the data active = inhibition above about 38%;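 also: enzyme fragment complementation signal reports receptor beta-arrestin coupling in cells; 0% = agonist plus DMSO wells and 100% = wells without agonist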
Target sequence (P32249 whole entry, looked up, the tested form may be a part): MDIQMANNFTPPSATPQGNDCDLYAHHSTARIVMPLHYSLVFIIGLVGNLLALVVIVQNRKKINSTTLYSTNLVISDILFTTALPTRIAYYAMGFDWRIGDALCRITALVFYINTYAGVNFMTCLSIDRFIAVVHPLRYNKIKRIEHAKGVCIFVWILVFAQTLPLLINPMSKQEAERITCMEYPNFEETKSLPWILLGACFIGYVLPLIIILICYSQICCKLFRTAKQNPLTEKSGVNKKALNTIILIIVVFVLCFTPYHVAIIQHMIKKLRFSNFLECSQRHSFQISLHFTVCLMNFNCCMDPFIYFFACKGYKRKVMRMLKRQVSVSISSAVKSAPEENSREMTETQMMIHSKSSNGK
m5-HT2A agonist – agonists of mouse serotonin 5-HT2A receptor (HTR2A); P35363; CHO-K1 mHTR2A beta-arrestin complementation, luminescence; percent of 30 µM serotonin response; activation, % at 7.6 µM; 0.66% of 360,000 active; AID 624169;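 active = activation above a run cutoff, the mean activation of all tested compounds plus 3 SD, cut at about 14% in these data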;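 also: 0% = plate median of compound wells and 100% = 30 µM serotonin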
EBI2 antag conf – confirmation of human EBI2 receptor antagonists; inhibition, % at 5 µM; EBI2 beta-arrestin luminescence, 7a,25-OHC antagonism; AID 651997; shares compounds with EBI2 block; 29% of 2,400 active;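 active = inhibition of at least 50%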
EBI2 ag – EBI2 agonism counter-screen; EBI2-expressing cells, agonist mode, luminescence, 60 min; 0% vehicle, 100% 7α,25-dihydroxycholesterol control; 2,400 tested, under 10 active; shares compounds with EBI2 block; activation, % at 5 µM;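 active = activation of at least 50%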
bGal cs – beta-galactosidase inhibition counter-screen; purified beta-galactosidase, luminescent Galacton Star, 15 min; 1% of 2,400 active; inhibition, % at 5 µM; shares compounds with EBI2 block; AID 652176;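 active = replicate-average signal at least 3 plate SD below neutral wells, shown as high inhibition, flagging enzyme-inhibiting false positives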;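 also: 0% = DMSO wells with enzyme and 100% = wells lacking enzyme; higher means stronger loss of beta-gal luminescence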
Numbers without * were called inactive. In the library only some 2.1% were active in any assay of this set; here they are far more common.

For O=C(COC(=O)/C=C/c1ccc(OC(F)F)cc1)NC(=O)NCc1ccccc1 the results were APJ agonist 0.8, CXCR6 inh 1.8, APJ antag 0.8, CCR6 antag -7.6, EBI2 block 49.9*, m5-HT2A agonist -4.8, EBI2 antag conf 4.8, EBI2 ag 1.4 and bGal cs -0.5.
For CC(C)c1cc(C(=O)N2CCCC(Nc3ccc(F)c(F)c3)C2)nc(N)n1 (configuration not stated) the results were APJ agonist 2.5, CXCR6 inh -15.1, APJ antag -2.5, CCR6 antag 13.7, EBI2 block 3.2 and m5-HT2A agonist 12.8.
CCOC(=O)C1=C(COC(=O)CNC(=O)c2ccc(Cl)cc2Cl)NC(=O)NC1C (configuration not stated) was read as APJ agonist -1.2, CXCR6 inh 4.6, APJ antag -21.9, CCR6 antag 7.4, EBI2 block -4.2 and m5-HT2A agonist -2.1.
CSc1cc(-c2ccc(Cl)cc2)c(C(=O)NC(C)C)s1 was read as APJ agonist 2.0, CXCR6 inh 9.2, APJ antag -3.3, CCR6 antag 7.3, EBI2 block 46.7*, m5-HT2A agonist 5.2, EBI2 antag conf 34.0, EBI2 ag 1.4 and bGal cs -0.8.
For CC(C)C(=O)Nc1ncc(Cc2ccccc2Cl)s1 the results were APJ agonist -3.7, CXCR6 inh -5.8, APJ antag -3.0, CCR6 antag 13.4, EBI2 block 11.6 and m5-HT2A agonist -2.6.
Screening O=C(COC(=O)/C=C/c1cccc(Cl)c1)NC(=O)NCc1ccccc1 returned APJ agonist -3.7, CXCR6 inh 10.0, APJ antag 3.4, CCR6 antag 11.8, EBI2 block -2.6 and m5-HT2A agonist 4.7.
`COc1cccc(NC(=O)CSc2nnc3ccc(-c4ccncc4)nn23)c1` gave APJ agonist 16.4, CXCR6 inh -5.6, APJ antag -29.2, CCR6 antag -1.6, EBI2 block 1.2 and m5-HT2A agonist 2.8.
For COc1ccccc1N1CCN(C(=O)c2cc(-c3ccc(Cl)cc3)on2)CC1 the results were APJ agonist -3.0, CXCR6 inh 7.9, APJ antag -15.2, CCR6 antag -0.2, EBI2 block 57.5*, m5-HT2A agonist 1.1, EBI2 antag conf 41.0, EBI2 ag 0.1 and bGal cs 4.5.
`O=C(NCCOc1ccccc1)C(c1ccccc1)c1ccccc1` gave APJ agonist -1.7, CXCR6 inh 11.5, APJ antag -17.3, CCR6 antag 15.5, EBI2 block 53.4*, m5-HT2A agonist -8.4, EBI2 antag conf 43.6, EBI2 ag -0.8 and bGal cs -16.3.
Screening CCOc1ccc(S(=O)(=O)N2CCN(S(=O)(=O)c3ccc(C(C)=O)cc3)CC2)cc1 returned APJ agonist -1.9, CXCR6 inh -3.4, APJ antag 7.7, CCR6 antag 9.7, EBI2 block 8.0 and m5-HT2A agonist -5.8.
For COc1ccc(OCC(=O)N2CCN(C(=O)COc3ccc(Br)cc3)CC2)cc1 the results were APJ agonist 0.1, CXCR6 inh 3.9, APJ antag 0.2, CCR6 antag 5.1, EBI2 block 79.9*, m5-HT2A agonist 2.4, EBI2 antag conf 56.4*, EBI2 ag 0.3 and bGal cs 8.9.
Cc1ccc(OCCNC(=O)Cc2ccc(F)cc2)cc1 was read as APJ agonist -3.7, CXCR6 inh -0.2, APJ antag 10.6, CCR6 antag 5.6, EBI2 block 50.0*, m5-HT2A agonist -7.2, EBI2 antag conf 44.1, EBI2 ag 0.6 and bGal cs 5.1.
COc1ccc(Br)cc1C(=O)NC(=S)Nc1c(C)n(C)n(-c2ccccc2)c1=O was read as APJ agonist -1.3, CXCR6 inh 5.6, APJ antag -6.5, CCR6 antag 7.9, EBI2 block -11.6 and m5-HT2A agonist -5.5.
`Cc1ccc(OCC(=O)Nc2ccc(N3CCN(C(=O)c4ccc(C)cc4)CC3)cc2)cc1` gave APJ agonist 5.7, CXCR6 inh -0.6, APJ antag -13.8, CCR6 antag 12.0, EBI2 block 57.4*, m5-HT2A agonist 2.0, EBI2 antag conf 14.7, EBI2 ag 1.2 and bGal cs 0.0.
Screening CCOC(=O)C1=C(O)/C(=C/c2cc(OC)c(OC)c(OC)c2)SC1=Nc1ccc(OC)cc1 returned APJ agonist 1.2, CXCR6 inh 0.4, APJ antag 12.6, CCR6 antag -14.3, EBI2 block 62.3*, m5-HT2A agonist 2.6, EBI2 antag conf 54.7*, EBI2 ag -1.9 and bGal cs -11.7.
`O=C(c1ccccc1C(=O)N1CCN(c2ccccc2F)CC1)N1CCN(c2ccccc2F)CC1` gave APJ agonist -2.0, CXCR6 inh 5.2, APJ antag 6.2, CCR6 antag 22.2, EBI2 block 5.9 and m5-HT2A agonist -4.8.
Screening Cc1cc(C)c(S(=O)(=O)Nc2ccc(N(C)C)cc2)c(C)c1-n1cnnn1 returned APJ agonist 1.9, CXCR6 inh -8.5, APJ antag -26.5, CCR6 antag -10.5, EBI2 block 65.1*, m5-HT2A agonist 0.8, EBI2 antag conf 33.4, EBI2 ag 2.2 and bGal cs 2.8.
For O=C1C=C(/C=C/C2C=CC=CC2)C[C@@H](c2ccc(Cl)cc2)C1 (some centres not stated) the results were APJ agonist -4.3, CXCR6 inh -1.6, APJ antag -11.6, CCR6 antag 6.5, EBI2 block 47.6*, m5-HT2A agonist -5.4, EBI2 antag conf 25.4, EBI2 ag -1.6 and bGal cs -7.8.
Screening CCCCN1Cc2c(nc3cc(-c4ccco4)[nH]n3c2=O)C1=O returned APJ agonist -1.6, CXCR6 inh -9.0, APJ antag 6.8, CCR6 antag 2.7, EBI2 block -7.8 and m5-HT2A agonist -1.0.
Cc1cc(C)c2nc(N3CCCC(C(=O)NC4CCCC4)C3)sc2c1 (configuration not stated) was read as APJ agonist -0.9, CXCR6 inh 1.9, APJ antag 12.9, CCR6 antag 3.2, EBI2 block 4.2 and m5-HT2A agonist -5.2.

Screening data as filed in PubChem.
